Reference: PMC6743453 (Molecular Biology of the Cell, 2019)
Entries after “also recorded” stand apart in the source; their conditions may differ.

Tests used:
[1] = tested on: human OCRL ASHRhoGAP domain; experiment: Peptide array overlay with GST-hOCRL-ASHRhoGAP; type: binding; details: summary statement, test not specified at the place
[2] = tested on: endogenous OCRL (mouse brain extracts); experiment: GST-F&H peptide pull down of endogenous OCRL from mouse brain extracts; type: binding; details: GST fusions of 13 amino acid F&H motif peptides, Ses2 and APPL1 as positive controls
[3] = tested on: F&H surface of Dd5P4 (GFP-Dd5P4 WT vs W620A); experiment: GFP immunoprecipitation and mass spectrometry of GFP-Dd5P4 interactors; type: binding, Dictyostelium discoideum; details: triplicate GFP immunoprecipitates; Dd5P4- cells expressing GFP-Dd5P4 WT vs W620A; label-free quantitation
Method in brief: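 Cells were grown to 80% confluency in HL5 (glucose, vitamins, trace elements), with fusion strains under 5 µg/ml G418. Lysis buffer: 20 mM Tris pH 8, 10% glycerol, 100 mM NaCl, 1 mM EDTA, 1 mM DTT. Untransfected WT cells served as negative control. Beads were digested overnight with trypsin at 37°C, then StageTip-desalted. C18 nanoLC used a 95-min 5–30% acetonitrile gradient into a Q Exactive, with data-dependent top-10 MS/MS.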

[4] = tested on: endogenous OCRL (Cos7 cells); experiment: Frabin-GFP anti-GFP co-immunoprecipitation with endogenous OCRL in Cos7 cells; type: binding; details: full length Frabin-GFP, GFP-trap beads, Western blot
Method in brief: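 Frabin-GFP expressed in Cos7 cells by nucleofection, then pulled down on GFP-trap beads and washed extensively. Western blot detected Frabin-GFP with anti-GFP antibody and endogenous OCRL with mouse anti-human OCRL antibody.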

In the case of AFHQRHETFRNAI* [Frabin], the “strength of Frabin F&H peptide interaction with OCRL” value [1] is reported as “strong” and the “enrichment of endogenous OCRL by GST-F&H peptide” value [2] is reported as “specifically enriched endogenous OCRL”.

“DDB_G0284853: mycBP2/Highwire-like protein of D. discoideum” was tested, and the “enrichment in GFP-Dd5P4 immunoprecipitates” value [3] was “specifically enriched in precipitates from GFP-Dd5P4-expressing cells versus negative control precipitates, but not in precipitates from GFP-Dd5P4^W620A-expressing cells”.

B1: DDB_G0275301: OCRL-Interacting Bar domain Protein of D. discoideum (protein)
chain: MFKKGLDVLSKTKNAAVSSMTELETESDEVQNAKVALKNMKWSIKLLIQLAKNYFATSDKQVQQGTAFSVILQRFSEKISHTNYIINQTLPLSDSLREVGEGIKNSSTYFQQYTQIFCDKFATNIEALYVGHVKKVATLEKQQEESRIKYNNALNYLKSTQKSGHTGTKLAEKTTEYENAKAYYEQISLNLISATNDMVNYVQREVAVQMKQFVAEQQLMVQECIKMWVIAENKLFNSQSPVNTTSTTSPNTYGDYNNNANTVNLSKLSLDKEEQPPQPYQPPQQHSPPQQTFHQSPPTDFSSQHQQYSFDQSSPQETYQPPQQQQPEGQKSPNPFDDKNPFDN
For B1, the “enrichment in GFP-Dd5P4 immunoprecipitates” value [3] was “specifically enriched in precipitates from GFP-Dd5P4-expressing cells versus negative control precipitates, but not in precipitates from GFP-Dd5P4^W620A-expressing cells”.

B2: DDB_G0280015: PH domain Interacting with OCRL, 741 amino acid protein of D. discoideum (protein)
chain: MESSSMTTNNNNNNSTISPSSSTTSISTSKNNDFLTLHKAYIDEWLMVSFLPILKTTYDGENNFYDISNLNIKNVNQRNIPFSEQLFALDRQFQNLINQWEKLSRSDQQRAAKIESYQQSFYTFIDRIKSTLEKTMVELGGSLEDSNFLAAAISLKEKQSKNKRLTIMARSRISPGGTSSTQYQHQMHLTGPISIVWNEILIIITRKVNEEVVRLQTENINNNIKNINNSEFNITNDIYQFNNNNLTQANKLEINNQRQKLYQQALSNIVPMLFEWRIMMANAQKVISEEKRFKVNPFIPTTVYDHNSSSFISAPILISTTNKTATTLLNNLNNNNIINNNNNNNNNNNNNNNNNNNNNNNNNSSSNSNNNNNSPISNSPSSSSPSPSSPTLTNRPSFINYDNQNNENNINNNNNNENNIGNNNINNNNSNENSDNKFSEEINISSSPPGTSGMTNSTSNLPTIASPTSWTKAVKRPAMSSSGGNIPILNNLGTSLNNNNNNKQIQDNNNNNLNTINANSNGNNNNSSNNVNSENNNIPTGGIIKQGWMKKRGTKNKSWKKRYFILDMKKTLRYYKDNSKIPHGNNSNNSGGGSSSNNNNCNSGNNNNGLNGGSGKGDQVNGNNISLPIGNNPHFHSSSGSGIPTTSPSMSSSSTSLENNDILSSFDHLKYKGSIDLYTSLVVAIKPSTFNVNINNSGSFKEDNNSYFGMDIITPSRTWNFCCESSKSMEDWLIVLKSANK
B2 was tested, and the “enrichment in GFP-Dd5P4 immunoprecipitates” value [3] was “specifically enriched in precipitates from GFP-Dd5P4-expressing cells versus negative control precipitates, but not in precipitates from GFP-Dd5P4^W620A-expressing cells”.

B3: GxcU: putative Rho-GEF of D. discoideum (protein)
chain: MDTKNKEILGSTIKAWIGRKRYKTMMVNKTNRDKVAKEILDTEQIYVRNLETIVQFYLKPLRNINPPLLSPKSIQIIFGHIEDLLSLNTELLTSIQDRMTTWYQDKRLGDIFTKMAPYLKVYTEYCGNYDKAVARLKQKSDESRDLQMFLKRVTSENSFGLDLNSLLVTPIQRIPRYKLLLQSLIQLTPVEFSDYPTLAKALENVALVADHINESIREKQNSEKILTIQKRFTGQCPPLLAPLRTFIREGSLTKVCRKDHKKRWFILFSDALVYGNRIDTAVGNPIYKFHRLLPLSNTKIANLDDTKHKNSFQLIHPIKSFTLIADTEQEKSSWMNSFSDAQNFLLRNEGSVARMNKQYRSINILKPKEEETVSTAPVWIPDSEAIQCMECTIKFTTIRRRHHCRRCGNVVCGKCSEQKWTLDQYKKDARVCKTCYNYLSISSSRSNENNVSSSNNLSTPTSTFTATTATATAPFGTLTDGASLADVSSDSEGEDNSSSINDSNPDMPIINGLSSIQIDNTPVILNTVNPSPPLLSQPQPQQPQQPQLQPLQQPLQQPPQPPQPPQTNHKSFIATHTAYNKENSLKSTSPSSSFIETSTSTSASTSTSTSTSTSTSTSTSTSTSTSTSNSTSNSTLTPGPPMLSKSNAGNSSLLDFCKSYIQNSPNVSPAKVEKHKHSSSSSSASNSPMQSRTNLDIPSTTTTSTSKGSISPTQSSESIVLPELKPITHDPLVTSNNSSSTLKVNQPIQHTNSSSKLNVIVSTPQTTQTTENNVNNTNTNTTTTNNNNNNNNNNNNNNNNNNNNNNNNNNNNSDVSSPKPTTKSLPPTPPTKKLPPTPPPKPLPPQPTLPQQPTLPPQPNLPPQPNLPPQPNLPPQPNLPPQPNLPQQPDLSQPPPQQQQQPTLDQAPPRPPKPNQDSRSQSFLCISSTVNSTPPTPPPKRIISTHPANTSFIYQPQQYVSSPNINNVPPPLPPPRIKSQAPIQRD
B3 was tested, and the “enrichment in GFP-Dd5P4 immunoprecipitates” value [3] was “specifically enriched in precipitates from GFP-Dd5P4-expressing cells versus negative control precipitates, but not in precipitates from GFP-Dd5P4^W620A-expressing cells”.

B4: Frabin-GFP: full length Frabin-GFP expressed in Cos7 cells (protein)
chain: MEEIKPASASCVSKEKPSKVSDLISRFEGGSSLSNYSDLKKESAVNLNAPRTPGRHGLTTTPQQKLLSQHLPQRQGNDTDKTQGAQTCVANGVMAAQNQMECEEEKAATLSSDTSIQASEPLLDTHIVNGERDETATAPASPTTDSCDGNASDSSYRTPGIGPVLPLEERGAETETKVQERENGESPLELEQLDQHHEMKETNEQKLHKIANELLLTERAYVNRLDLLDQVFYCKLLEEANRGSFPAEMVNKIFSNISSINAFHSKFLLPELEKRMQEWETTPRIGDILQKLAPFLKMYGEYVKGFDNAMELVKNMTERIPQFKSVVEEIQKQKICGSLTLQHHMLEPVQRIPRYEMLLKDYLRKLPPDSLDWNDAKKSLEIISTAASHSNSAIRKMENLKKLLEIYEMLGEEEDIVNPSNELIKEGQILKLAARNTSAQERYLFLFNNMLLYCVPKFSLVGSKFTVRTRVGIDGMKIVETQNEEYPHTFQVSGKERTLELQASSAQDKEEWIKALQETIDAFHQRHETFRNAIAKDNDIHSEVSTAELGKRAPRWIRDNEVTMCMKCKEPFNALTRRRHHCRACGYVVCWKCSDYKAQLEYDGGKLSKVCKDCYQIISGFTDSEEKKRKGILEIESAEVSGNSVVCSFLQYMEKSKPWQKAWCVIPKQDPLVLYMYGAPQDVRAQATIPLLGYVVDEMPRSADLPHSFKLTQSKSVHSFAADSEELKQKWLKVILLAVTGETPGGPNEHPATLDDHPEPKKKSEC
modifications: left off: GFP, end not stated, kept
In the case of B4, the “coprecipitation of endogenous OCRL with Frabin-GFP” value [4] is reported as “weak but specific interaction with endogenous OCRL; also recorded: weak, albeit specific, coprecipitation with OCRL”.
